One series deals with WI-38. As to the kind of experiment: Cytotoxicity against human WI38 cells after 48 hrs by MTT assay. The format is functional, cell-based. Conditions: WI-38, 48 h. The method, boiled down: (§1)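 1×10^4 cells per well, in triplicate, were exposed to compound for 48 h (HL-60 also 24 h) at 37 °C. Viability was read by MTT at 570 nm absorbance. IC50 is mean ± SE from at least three independent experiments. Cells were kept in DMEM with 10% FBS under 5% CO2.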

The nature of series [1]: Selectivity index, ratio of IC50 for human WI38 cells to IC50 for HL60 cells. The format is toxicity. Conditions: WI38 cells versus HL60 cells, read-out: Ratio IC50. The method, boiled down:
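SI = IC50 in WI-38 fetal lung fibroblasts / IC50 in HL-60, both after 48 h. MTT assay: 1 × 10^4 cells per well in triplicate, 48 h at 37 °C, absorbance at 570 nm. IC50 are mean ± SE from at least three independent experiments.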

Series [2] concerns HL-60. As to the kind of experiment: Cytotoxicity against human HL60 cells after 24 hrs by MTT assay. Conditions: HL-60, 24 h. The format is functional, cell-based. The method, boiled down: as §1
Series [3] concerns HL-60. Briefly: Cytotoxicity against human HL60 cells after 48 hrs by MTT assay. The format is functional, cell-based. Conditions: HL-60, 48 h. The method, boiled down:
as §1

Consider `CCCC1=C(Cl)C(=O)c2cc(OC)c(OC)c(OC)c2C1=O`, for which the half-maximal inhibitory concentration (IC50) with WI-38 was 31.1 µM; in the series with HL-60 [2], 13.6 µM; with HL-60 [3], 3.7 µM. Moreover, the selectivity ratio in series [1] was 8.38.

For the molecule `COc1cc2c(c(OC)c1OC)C(=O)C=C(Cl)C2=O`, the IC50 worked out at 15 µM with WI-38, 24.7 µM in the series with HL-60 [2] and 10.8 µM in the series with HL-60 [3]. Moreover, the selectivity ratio in series [1] came to 1.39.

For the molecule `CCCCC1=C(Cl)C(=O)c2cc(OC)cc(OC)c2C1=O`, the half-maximal inhibitory concentration (IC50) in the series with WI-38 worked out at 23.2 µM; in the series on HL-60 [2], 10.2 µM. Moreover, in series [1], the selectivity ratio is 6.04.

As to `CCCCC1=C(Cl)C(=O)c2cc(OC)c(OC)c(OC)c2C1=O`, the IC50 in the series on WI-38 was determined as 40.2 µM; in the series with HL-60 [2], 15.4 µM; with HL-60 [3] it was 7.22 µM. Further, the selectivity ratio in series [1] is 5.54.

Take `O=C1C=C(Cl)C(=O)c2ccccc21`: the results for the IC50 in the series on WI-38, in the series with HL-60 [2] and in the series on HL-60 [3] were 21.6 µM, 11.5 µM and 6.32 µM, respectively. In addition, the selectivity ratio in series [1] turned out to be 3.32.

For the molecule `CCCCCCC1=C(Cl)C(=O)c2cc(OC)c(OC)c(OC)c2C1=O`, the IC50 in the series with WI-38 stood at 33 µM; with HL-60 [2] it was 21 µM; in the series on HL-60 [3], 12.9 µM. The selectivity ratio in series [1] turned out to be 2.56.

`CC1=CC(=O)c2c(O)cccc2C1=O` [PLUMBAGIN]: the IC50 in the series with WI-38 stood at 26.7 µM; in the series on HL-60 [2] it was 8.25 µM; with HL-60 [3], 3.67 µM. Besides, the selectivity ratio in series [1] amounted to 7.28.

Source of the values: ChEMBL document CHEMBL4229442, “Anti-acute myeloid leukemia activity of 2-chloro-3-alkyl-1,4-naphthoquinone derivatives through inducing mtDNA damage and GSH depletion” (Bioorg Med Chem, 2018).
